Source: ChEMBL document CHEMBL3286259, “Synthesis and anticancer activity of some novel 5,6-fused hybrids of juglone based 1,4-naphthoquinones” (Eur J Med Chem, 2014)
The source made the active and inactive calls. The calls are words filed in the database; no cut-off is given here.

How the values were obtained:
[1] = test system: PC-3; assay: Cytotoxicity against human PC3 cells assessed as inhibition of cell viability after 48 hrs by MTT assay; assay type: functional, cell-based; details: PC-3, 48 h
How it was run: (§1)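 Cells were counted by trypan blue exclusion, seeded at 1x10^4 cells per well, and exposed to a series of compound concentrations for 48 h at 37 °C in DMEM with 10% FBS. The medium was replaced with serum-free medium plus MTT (5 mg/ml reagent) for 4 h at 37 °C. Formazan was dissolved in DMSO for 10 min and A570 was read. IC50 came from a plot of % viability versus control against concentration.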

[2] = Retardation factor of the compound using hexane/ethyl acetate at ratio of 1.8:1 as solvent system; assay type: physicochemical
[3] = test system: MDA-MB-453; assay: Cytotoxicity against human MDA-MB-453 cells assessed as inhibition of cell viability after 48 hrs by MTT assay; assay type: functional, cell-based; details: MDA-MB-453, 48 h; how it was run: as §1
[4] = test system: MDA-MB-231; assay: Cytotoxicity against human MDA-MB-231 cells assessed as inhibition of cell viability after 48 hrs by MTT assay; assay type: functional, cell-based; details: MDA-MB-231, 48 h; how it was run: as §1
[5] = test system: HT-29; assay: Cytotoxicity against human HT-29 cells assessed as inhibition of cell viability after 48 hrs by MTT assay; assay type: functional, cell-based; details: HT-29, 48 h; how it was run: as §1
[6] = test system: MCF7; assay: Cytotoxicity against human MCF7 cells assessed as inhibition of cell viability after 48 hrs by MTT assay; assay type: functional, cell-based; details: MCF7, 48 h; how it was run: as §1
[7] = test system: HeLa; assay: Cytotoxicity against human HeLa cells assessed as inhibition of cell viability after 48 hrs by MTT assay; assay type: functional, cell-based; how it was run: as §1
[8] = Cytotoxicity against human ME180 cells assessed as inhibition of cell viability after 48 hrs by MTT assay; assay type: functional, cell-based; details: ME-180, 48 h; how it was run: as §1
[9] = Retardation factor of the compound using hexane/ethyl acetate at ratio of 3:1 as solvent system; assay type: physicochemical
[10] = Retardation factor of the compound using hexane/ethyl acetate at ratio of 19:1 as solvent system; assay type: physicochemical
[11] = test system: MCF7; assay: Ratio of etoposide IC50 to compound IC50 for human MCF7 cells; assay type: functional
[12] = test system: PC-3; assay: Cell cycle arrest in human PC3 cells assessed as accumulation at G0/G1 phase at 3 uM after 48 hrs by flow cytometry (reference value: 55%); assay type: functional
How it was run: (§2)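 Cells were plated at […] per well in six-well plates and treated for 48 h. They were harvested by trypsinization, washed twice in PBS, and fixed in 70% ice-cold ethanol at −20 °C for 3 h. Cells were then incubated with propidium iodide cell-cycle reagent at 37 °C for 30 min, and DNA content was measured by flow cytometry. PC-3 assays were run in duplicate.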

[13] = test system: PC-3; assay: Cell cycle arrest in human PC3 cells assessed as accumulation at G2/M phase at 3 uM after 48 hrs by flow cytometry (reference value: 20.9%); assay type: functional; how it was run: as §2
[14] = test system: PC-3; assay: Cell cycle arrest in human PC3 cells assessed as increase in accumulation at G2/M phase at 3 to 6 uM after 48 hrs by flow cytometry relative to control; assay type: functional; how it was run: as §2
[15] = test system: PC-3; assay: Cell cycle arrest in human PC3 cells assessed as accumulation at S phase at 6 uM after 48 hrs by flow cytometry (reference value: 15.8%); assay type: functional; how it was run: as §2
[16] = test system: PC-3; assay: Cell cycle arrest in human PC3 cells assessed as accumulation at G0/G1 phase at 6 uM after 48 hrs by flow cytometry (reference value: 55%); assay type: functional; how it was run: as §2
[17] = test system: PC-3; assay: Ratio of etoposide IC50 to compound IC50 for human PC3 cells; assay type: functional
[18] = test system: PC-3; assay: Cell cycle arrest in human PC3 cells assessed as accumulation at G2/M phase at 6 uM after 48 hrs by flow cytometry (reference value: 20.9%); assay type: functional; how it was run: as §2
[19] = test system: PC-3; assay: Induction of morphological changes in human PC3 cells assessed as early apoptosis by measuring condensed chromatin, cell membrane blebbing, destructive fragmentation of nuclei at 3 uM after 48 hrs by acridine orange/ethidium bromide staining based fluorescence microscopy; assay type: functional
How it was run: (§3)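 Cells were seeded at 1×10^6 per well in 6-well plates and treated for 48 h. After a PBS wash they were stained with a 1:1 acridine orange/ethidium bromide mix for 5 min in the dark, washed again, and imaged by inverted fluorescence microscopy at 200X. Two thousand cells were counted and scored as viable, early apoptotic, late apoptotic or necrotic, expressed as %.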

[20] = test system: PC-3; assay: Induction of morphological changes in human PC3 cells assessed as late apoptosis/necrosis at 6 uM after 48 hrs by acridine orange/ethidium bromide staining based fluorescence microscopy; assay type: functional, cell-based; how it was run: as §3
[21] = test system: PC-3; assay: Cell cycle arrest in human PC3 cells assessed as accumulation at S phase at 3 uM after 48 hrs by flow cytometry (reference value: 15.8%); assay type: functional; how it was run: as §2
[22] = test system: MDA-MB-453; assay: Cell cycle arrest in human MDA-MB-453 cells assessed as accumulation at G0/G1 phase at 10 uM after 48 hrs by flow cytometry (reference value: 62.6%); assay type: functional; how it was run: as §2
[23] = test system: MDA-MB-231; assay: Ratio of etoposide IC50 to compound IC50 for human MDA-MB-231 cells; assay type: functional
[24] = test system: MDA-MB-453; assay: Cell cycle arrest in human MDA-MB-453 cells assessed as accumulation at S phase at 5 uM after 48 hrs by flow cytometry (reference value: 5.9%); assay type: functional; how it was run: as §2
[25] = test system: MDA-MB-453; assay: Induction of morphological changes in human MDA-MB-453 cells assessed as late apoptosis/necrosis at 10 uM after 48 hrs by acridine orange/ethidium bromide staining based fluorescence microscopy; assay type: functional, cell-based; how it was run: as §3
[26] = test system: MDA-MB-453; assay: Cell cycle arrest in human MDA-MB-453 cells assessed as accumulation at G2/M phase at 10 uM after 48 hrs by flow cytometry (reference value: 23.5%); assay type: functional; how it was run: as §2
[27] = test system: MDA-MB-453; assay: Ratio of etoposide IC50 to compound IC50 for human MDA-MB-453 cells; assay type: functional
[28] = test system: MDA-MB-453; assay: Cell cycle arrest in human MDA-MB-453 cells assessed as accumulation at S phase at 10 uM after 48 hrs by flow cytometry (reference value: 5.9%); assay type: functional; how it was run: as §2
[29] = test system: MDA-MB-453; assay: Cell cycle arrest in human MDA-MB-453 cells assessed as increase in accumulation at S phase after 48 hrs by flow cytometry; assay type: functional, cell-based; how it was run: as §2
[30] = test system: MDA-MB-453; assay: Cell cycle arrest in human MDA-MB-453 cells assessed as accumulation at G2/M phase at 5 uM after 48 hrs by flow cytometry (reference value: 23.5%); assay type: functional; how it was run: as §2
[31] = test system: MDA-MB-453; assay: Cell cycle arrest in human MDA-MB-453 cells assessed as accumulation at G0/G1 phase at 5 uM after 48 hrs by flow cytometry (reference value: 62.6%); assay type: functional; how it was run: as §2
[32] = test system: MDA-MB-453; assay: Induction of morphological changes in human MDA-MB-453 cells assessed as early apoptosis by measuring condensed chromatin, cell membrane blebbing, destructive fragmentation of nuclei at 5 uM after 48 hrs by acridine orange/ethidium bromide staining based fluorescence microscopy; assay type: functional; how it was run: as §3
[33] = test system: MDA-MB-453; assay: Cell cycle arrest in human MDA-MB-453 cells assessed as increase in accumulation at G2/M phase after 48 hrs by flow cytometry; assay type: functional, cell-based; how it was run: as §2

SMILES | IC50 [1] | IC50 [3] | IC50 [4] | IC50 [5] | IC50 [6] | IC50 [7] | IC50 [8] | further results
CC1=CC(=O)c2c(ccc3c2OC(CI)C3)C1=O (stereo unspecified) | 26.8 µM | 21.6 µM | 33.2 µM | 48.4 µM | 33.8 µM | 16.2 µM | 31.2 µM | Rf [2]: 0.38
Cc1cc2ccc3c(c2o1)C(=O)C=CC3=O | 18.2 µM | 25.2 µM | 38.9 µM | 57.9 µM | 24.3 µM | 51.2 µM | 15 µM | Rf [9]: 0.42
COc1cccc2c1C(=O)c1c(O)c3c(c(O)c1C2=O)C[C@@](O)(C(=O)CO)C[C@@H]3O[C@H]1C[C@H](N)[C@H](O)[C@H](C)O1 [DOXORUBICIN] | – | – | – | – | – | – | 0.39 µM | –
C=CCc1ccc2c(c1O)C(=O)C=C(C)C2=O | 16.8 µM | 39 µM | 62.9 µM | 63 µM | 11.6 µM | 60.8 µM | 60.8 µM | Rf [10]: 0.35; Ratio [11]: 2
CC1=CC(=O)c2c(ccc3cc(C)oc23)C1=O | 31.1 µM | 32.6 µM | 44 µM | 60.1 µM | 28.8 µM | 55.2 µM | 44.1 µM | Rf [9]: 0.43
O=C1C=CC(=O)c2c1ccc1c2OC(CI)C1 (stereo unspecified) | 12.7 µM | 20.8 µM | 29.2 µM | 31.3 µM | 13.4 µM | 27.4 µM | 9.4 µM | Rf [2]: 0.48
O=C1C=CC(=O)c2c(O)cccc21 [JUGLONE] | 88.7 µM | 27.5 µM | 75.8 µM | > 100 µM | 16.5 µM | 93.7 µM | 65.4 µM | –
C=CCOc1cccc2c1C(=O)C=CC2=O | 22.3 µM | 37.8 µM | > 100 µM | 32.3 µM | 24 µM | > 100 µM | > 100 µM | –
C=CCOc1cccc2c1C(=O)C=C(C)C2=O | 34.2 µM | 29.3 µM | 36.1 µM | 33.7 µM | 14.7 µM | 78 µM | 46.7 µM | Rf [9]: 0.45
COc1cc([C@@H]2c3cc4c(cc3[C@@H](O[C@@H]3O[C@@H]5CO[C@@H](C)O[C@H]5[C@H](O)[C@H]3O)[C@H]3COC(=O)[C@H]23)OCO4)cc(OC)c1O [ETOPOSIDE] | – | 12.5 µM | – | – | – | 4.71 µM | 8.9 µM | –
CC1=CC(=O)c2c(O)cccc2C1=O [PLUMBAGIN] | 17.2 µM | 34.6 µM | 51.1 µM | 26.2 µM | 12.2 µM | 59 µM | 43.4 µM | –
O=C1C=CC(=O)c2c1ccc1c2OCC=C1 | 5.7 µM | 37.2 µM | 45.6 µM | 27.8 µM | 23.2 µM | 59.6 µM | 45.5 µM | Activity [12]: 45.3%; Activity [13]: 30.8%; Rf [2]: 0.38; fold change (FC) [14]: 1.6; Activity [15]: 12.3%; Activity [16]: 46.7%; Ratio IC50 [17]: 2.5; Activity [18]: 32%; Activity [19]: Active; Activity [20]: Active; Activity [21]: 15.4%
CC1=CC(=O)c2c(ccc3c2OCC=C3)C1=O | 24.5 µM | 10.9 µM | 18.3 µM | 34.6 µM | 11.7 µM | > 100 µM | 25.9 µM | Activity [22]: 10.5%; Ratio IC50 [23]: 1.3; Rf [2]: 0.39; Activity [24]: 12.6%; Activity [25]: Active; Activity [26]: 55.9%; Ratio IC50 [27]: 1.1; Activity [28]: 21.5%; Activity [29]: Dose-dependent effect; Activity [30]: 31.3%; Activity [31]: 45%; Activity [32]: Active; Ratio IC50 [11]: 2; Activity [33]: Dose-dependent effect
C=CCc1ccc2c(c1O)C(=O)C=CC2=O | 92.9 µM | 53.7 µM | > 100 µM | > 100 µM | 58.2 µM | > 100 µM | 82.9 µM | Rf [10]: 0.39
